ChEMBL document CHEMBL4024711, “Design, synthesis and biological evaluation of novel nitric oxide-donating protoberberine derivatives as antitumor agents” (Eur J Med Chem, 2017)
Calls of active or inactive are those of the source. The rule behind the calls is not given here.

Assays:
HepG2 [1] = assay: Cytotoxicity against human HepG2 cells at 2 uM after 72 hrs in presence of NO scavenger PTIO by MTT assay; format: functional, cell-based
Summary of the method: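 HepG2 cells were pretreated for 2 h with graded concentrations of carboxy-PTIO (an NO scavenger), or left unpretreated. They were then exposed to 2 μM compound for 72 h, and growth was assessed by MTT. Mean ± SD, n=3.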

SMMC-7721 = assay: Cytotoxicity against human SMMC7721 cells after 72 hrs by MTT assay; format: functional, cell-based; conditions: SMMC-7721, 72 h
Summary of the method: (§1)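 MTT assay. Cells were plated and grown 24 h at 37 °C, 5% CO2, then exposed to compound in medium with 0.1% DMSO for 72 h. MTT (5 mg/mL in PBS) was added for 4 h and absorbance read at 490 nm. IC50 was taken from dose-response curves; at least three independent experiments.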

L02 = assay: Cytotoxicity against human LO2 cells after 72 hrs by MTT assay; format: cell-based; conditions: L02, 72 h; summary of the method: as §1
HepG2 [2] = assay: Cell cycle arrest in human HepG2 cells assessed as accumulation at G1 phase at 0.5 uM after 72 hrs by propidium iodide staining based flow cytometric method (reference value: 56.77%); format: functional
Summary of the method: (§2)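 HepG2 cells were seeded and grown 24 h at 37 °C, 5% CO2. They were then exposed to 0, 0.5, 1 or 2 μM for 72 h, fixed in 70% ethanol at 4 °C for 12 h, and stained with RNase A plus propidium iodide for 30 min. DNA content was measured by flow cytometry to give the cell-cycle phase distribution.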

HepG2 [3] = assay: Cell cycle arrest in human HepG2 cells assessed as accumulation at S phase at 0.5 uM after 72 hrs by propidium iodide staining based flow cytometric method (reference value: 25.78%); format: functional; summary of the method: as §2
HepG2 [4] = assay: Cell cycle arrest in human HepG2 cells assessed as accumulation at G1 phase at 1 uM after 72 hrs by propidium iodide staining based flow cytometric method (reference value: 56.77%); format: functional; summary of the method: as §2
HepG2 [5] = assay: Cell cycle arrest in human HepG2 cells assessed as accumulation at G2 phase at 1 uM after 72 hrs by propidium iodide staining based flow cytometric method (reference value: 17.45%); format: functional; summary of the method: as §2
HepG2 [6] = assay: Cell cycle arrest in human HepG2 cells assessed as accumulation at S phase at 1 uM after 72 hrs by propidium iodide staining based flow cytometric method (reference value: 25.78%); format: functional; summary of the method: as §2
HepG2 [7] = assay: Cell cycle arrest in human HepG2 cells assessed as accumulation at G1 phase at 2 uM after 72 hrs by propidium iodide staining based flow cytometric method (reference value: 56.77%); format: functional; summary of the method: as §2
HepG2 [8] = assay: Cell cycle arrest in human HepG2 cells assessed as accumulation at G2 phase at 2 uM after 72 hrs by propidium iodide staining based flow cytometric method (reference value: 17.45%); format: functional; summary of the method: as §2
HepG2 [9] = assay: Induction of apoptosis in human HepG2 cells after 72 hrs by Annexin V-APC/7-AAD staining based flow cytometric method; format: functional, cell-based
HepG2 [10] = assay: Induction of apoptosis in human HepG2 cells assessed as live cells at 0.5 uM after 72 hrs by Annexin V-APC/7-AAD staining based flow cytometric method (reference value: 94.99%); format: functional
HepG2 [11] = assay: Induction of apoptosis in human HepG2 cells assessed as early apoptotic cells at 0.5 uM after 72 hrs by Annexin V-APC/7-AAD staining based flow cytometric method (reference value: 2.06%); format: functional
HepG2 [12] = assay: Induction of apoptosis in human HepG2 cells assessed as late apoptotic cells at 0.5 uM after 72 hrs by Annexin V-APC/7-AAD staining based flow cytometric method (reference value: 0.51%); format: functional
HepG2 [13] = assay: Induction of apoptosis in human HepG2 cells assessed as necrotic cells at 0.5 uM after 72 hrs by Annexin V-APC/7-AAD staining based flow cytometric method (reference value: 2.44%); format: functional
HepG2 [14] = assay: Induction of apoptosis in human HepG2 cells assessed as live cells at 1 uM after 72 hrs by Annexin V-APC/7-AAD staining based flow cytometric method (reference value: 94.99%); format: functional
HepG2 [15] = assay: Induction of apoptosis in human HepG2 cells assessed as late apoptotic cells at 1 uM after 72 hrs by Annexin V-APC/7-AAD staining based flow cytometric method (reference value: 0.51%); format: functional
HepG2 [16] = assay: Induction of apoptosis in human HepG2 cells assessed as necrotic cells at 1 uM after 72 hrs by Annexin V-APC/7-AAD staining based flow cytometric method (reference value: 2.44%); format: functional
HepG2 [17] = assay: Induction of apoptosis in human HepG2 cells assessed as live cells at 2 uM after 72 hrs by Annexin V-APC/7-AAD staining based flow cytometric method (reference value: 94.99%); format: functional
HepG2 [18] = assay: Induction of apoptosis in human HepG2 cells assessed as necrotic cells at 2 uM after 72 hrs by Annexin V-APC/7-AAD staining based flow cytometric method (reference value: 2.44%); format: functional
HepG2 [19] = assay: Disruption of mitochondrial membrane potential in human HepG2 cells assessed as intact mitochondrial membrane at 0.5 uM after 72 hrs by JC1 staining based flow cytometric method (reference value: 96.94%); format: functional
Summary of the method: (§3)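 HepG2 cells were exposed to 0, 0.5, 1 or 2 μM for 72 h, washed in PBS, and resuspended in JC-1 incubation buffer at 37 °C for 15 min. The fractions of cells with healthy or collapsed mitochondrial membrane potential were determined by flow cytometry.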

HepG2 [20] = assay: Disruption of mitochondrial membrane potential in human HepG2 cells assessed as intact mitochondrial membrane at 1 uM after 72 hrs by JC1 staining based flow cytometric method (reference value: 96.94%); format: functional; summary of the method: as §3
HepG2 [21] = assay: Disruption of mitochondrial membrane potential in human HepG2 cells assessed as intact mitochondrial membrane at 2 uM after 72 hrs by JC1 staining based flow cytometric method (reference value: 96.94%); format: functional; summary of the method: as §3
HepG2 [22] = assay: Disruption of mitochondrial membrane potential in human HepG2 cells assessed as collapse of the mitochondrial membrane potential at 2 uM after 72 hrs by JC1 staining based flow cytometric method (reference value: 3.05%); format: functional; summary of the method: as §3
H22 [23] = assay: Antitumor activity against […] H22 cells xenografted in ICR mouse assessed as tumor growth inhibition at 15 mg/kg, iv administered once daily for 21 days measured post last dose relative to control; format: functional; conditions: 504 h, read-out: TGI
H22 [24] = assay: Antitumor activity against […] H22 cells xenografted in ICR mouse assessed as tumor weight at 30 mg/kg, iv administered once daily for 21 days measured post last dose (reference value: 4.38 +/- 0.16 g); format: functional
H22 [25] = assay: Antitumor activity against […] H22 cells xenografted in ICR mouse assessed as tumor weight at 15 mg/kg, iv administered once daily for 21 days measured post last dose (reference value: 4.38 +/- 0.16 g); format: functional
Mus musculus [26] = assay: Toxicity in ICR mouse xenografted with […] cells assessed as body weight at 30 mg/kg, iv administered once daily for 21 days measured post last dose (reference value: 26 +/- 0.6 g); format: organism-based; conditions: in vivo, 504 h
Mus musculus [27] = assay: Toxicity in ICR mouse xenografted with […] cells assessed as body weight at 15 mg/kg, iv administered once daily for 21 days measured post last dose (reference value: 26 +/- 0.6 g); format: organism-based; conditions: in vivo, 504 h

COc1cc2c(cc1OC)-c1c(Br)c3ccc(OC)c(OCCCCCCCCO[N+](=O)[O-])c3c[n+]1CC2.[Br-]
Activity (HepG2 [1]): inactive
IC50 (SMMC-7721): 1.21 µM
IC50 (L02): 28.9 µM
Activity (HepG2 [2]): 51.14%
Activity (HepG2 [3]): 25.49%
Activity (HepG2 [4]): 47.33%
Activity (HepG2 [5]): 29.57%
Activity (HepG2 [6]): 23.1%
Activity (HepG2 [7]): 34.32%
Activity (HepG2 [8]): 41.45%
Activity (HepG2 [9]): Dose-dependent effect
Activity (HepG2 [10]): 85.1%
Activity (HepG2 [11]): 11.02%
Activity (HepG2 [12]): 2.39%
Activity (HepG2 [13]): 1.49%
Activity (HepG2 [14]): 63.61%
Activity (HepG2 [15]): 9.11%
Activity (HepG2 [16]): 4.32%
Activity (HepG2 [17]): 44.44%
Activity (HepG2 [18]): 4.43%
Activity (HepG2 [19]): 87.9%
Activity (HepG2 [20]): 74.5%
Activity (HepG2 [21]): 59.5%
Activity (HepG2 [22]): 40.5%
inhibition in vivo at 15 mg/kg (H22 [23]): 45.9%
Activity (H22 [24]): 1.64 g
Activity (H22 [25]): 2.37 g
Activity (Mus musculus [26]): 25.2 g
Activity (Mus musculus [27]): 25.4 g
